Measured values taken from ChEMBL document CHEMBL3045504, “Activity of 1,4-benzoquinones against formosan subterranean termites (Coptotermes formosanus)” (2008).

Key:
Format in all cases: functional
Coptotermes formosanus [1] = assay: Termiticidal activity against Coptotermes formosanus placed on 1 % wt/wt compound treated filter paper assessed as termite mortality measured 11 days post compound exposure
Coptotermes formosanus [2] = assay: Termiticidal activity against Coptotermes formosanus placed on 1 % wt/wt compound treated filter paper assessed as termite mortality measured 21 days post compound exposure
Coptotermes formosanus [3] = assay: Termiticidal activity against Coptotermes formosanus placed on 1 % wt/wt compound treated filter paper assessed as termite mortality measured 3 days post compound exposure
Coptotermes formosanus [4] = assay: Antifeedant activity against Coptotermes formosanus placed on 1 % wt/wt compound treated filter paper assessed as filter paper consumption measured 21 days post compound exposure (reference value: 54.4 +/- 20.7 mg)
Coptotermes formosanus [5] = assay: Termiticidal activity against Coptotermes formosanus placed on 0.01 % wt/wt compound treated filter paper assessed as termite mortality measured 6 days post compound exposure
In short: (§1)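 Treated filter paper disks moistened with 100 µL water; 20 C. formosanus workers (third instar or greater) plus 1 soldier per dish from field colonies kept on spruce, ca. 100% RH, 26.6 °C. Daily mortality scored for 3 weeks; cumulative percent mortality from four replicates, each a different colony; water-only controls; ANOVA, protected Fisher LSD (P < 0.05) after arcsine square-root transform.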

Coptotermes formosanus [6] = assay: Termiticidal activity against Coptotermes formosanus placed on 0.1 % wt/wt compound treated filter paper assessed as termite mortality measured 11 days post compound exposure; in short: as §1
Coptotermes formosanus [7] = assay: Termiticidal activity against Coptotermes formosanus placed on 0.05 % wt/wt compound treated filter paper assessed as termite mortality measured 13 days post compound exposure; in short: as §1
Coptotermes formosanus [8] = assay: Termiticidal activity against Coptotermes formosanus placed on 0.001 % wt/wt compound treated filter paper assessed as termite mortality measured 6 days post compound exposure; in short: as §1
Coptotermes formosanus [9] = assay: Antifeedant activity against Coptotermes formosanus placed on 0.05 % wt/wt compound treated filter paper assessed as filter paper consumption measured 21 days post compound exposure (reference value: 78.2 +/- 26.7 mg)
Coptotermes formosanus [10] = assay: Termiticidal activity against Coptotermes formosanus placed on 0.5 % wt/wt compound treated filter paper assessed as termite mortality measured 17 days post compound exposure; in short: as §1
Coptotermes formosanus [11] = assay: Antifeedant activity against Coptotermes formosanus placed on 0.01 % wt/wt compound treated filter paper assessed as filter paper consumption measured 21 days post compound exposure (reference value: 78.2 +/- 26.7 mg)
Coptotermes formosanus [12] = assay: Termiticidal activity against Coptotermes formosanus placed on 0.1 % wt/wt compound treated filter paper assessed as termite mortality measured 6 days post compound exposure; in short: as §1
Coptotermes formosanus [13] = assay: Termiticidal activity against Coptotermes formosanus placed on 0.01 % wt/wt compound treated filter paper assessed as termite mortality measured 11 days post compound exposure; in short: as §1
Coptotermes formosanus [14] = assay: Antifeedant activity against Coptotermes formosanus placed on 0.5 % wt/wt compound treated filter paper assessed as filter paper consumption measured 21 days post compound exposure (reference value: 78.2 +/- 26.7 mg)
Coptotermes formosanus [15] = assay: Termiticidal activity against Coptotermes formosanus placed on 0.05 % wt/wt compound treated filter paper assessed as termite mortality measured 11 days post compound exposure; in short: as §1
Coptotermes formosanus [16] = assay: Termiticidal activity against Coptotermes formosanus placed on 0.5 % wt/wt compound treated filter paper assessed as termite mortality measured 13 days post compound exposure; in short: as §1
Coptotermes formosanus [17] = assay: Termiticidal activity against Coptotermes formosanus placed on 0.001 % wt/wt compound treated filter paper assessed as termite mortality measured 9 days post compound exposure; in short: as §1
Coptotermes formosanus [18] = assay: Termiticidal activity against Coptotermes formosanus placed on 0.05 % wt/wt compound treated filter paper assessed as termite mortality measured 21 days post compound exposure; in short: as §1
Coptotermes formosanus [19] = assay: Antifeedant activity against Coptotermes formosanus placed on 0.1 % wt/wt compound treated filter paper assessed as filter paper consumption measured 21 days post compound exposure (reference value: 78.2 +/- 26.7 mg)
Coptotermes formosanus [20] = assay: Termiticidal activity against Coptotermes formosanus placed on 0.01 % wt/wt compound treated filter paper assessed as termite mortality measured 17 days post compound exposure; in short: as §1
Coptotermes formosanus [21] = assay: Antifeedant activity against Coptotermes formosanus placed on 0.001 % wt/wt compound treated filter paper assessed as filter paper consumption measured 21 days post compound exposure (reference value: 78.2 +/- 26.7 mg)
Coptotermes formosanus [22] = assay: Termiticidal activity against Coptotermes formosanus placed on 0.01 % wt/wt compound treated filter paper assessed as termite mortality measured 9 days post compound exposure; in short: as §1
Coptotermes formosanus [23] = assay: Termiticidal activity against Coptotermes formosanus placed on 0.001 % wt/wt compound treated filter paper assessed as termite mortality measured 11 days post compound exposure; in short: as §1
Coptotermes formosanus [24] = assay: Termiticidal activity against Coptotermes formosanus placed on 0.1 % wt/wt compound treated filter paper assessed as termite mortality measured 13 days post compound exposure; in short: as §1
Coptotermes formosanus [25] = assay: Termiticidal activity against Coptotermes formosanus placed on 0.05 % wt/wt compound treated filter paper assessed as termite mortality measured 9 days post compound exposure; in short: as §1
Coptotermes formosanus [26] = assay: Termiticidal activity against Coptotermes formosanus placed on 0.5 % wt/wt compound treated filter paper assessed as termite mortality measured 21 days post compound exposure; in short: as §1
Coptotermes formosanus [27] = assay: Antifeedant activity against Coptotermes formosanus placed on 1 % wt/wt compound treated filter paper assessed as filter paper consumption measured 21 days post compound exposure (reference value: 85 +/- 15.1 mg)
Coptotermes formosanus [28] = assay: Termiticidal activity against Coptotermes formosanus placed on 0.5 % wt/wt compound treated filter paper assessed as termite mortality measured 11 days post compound exposure; in short: as §1
Coptotermes formosanus [29] = assay: Termiticidal activity against Coptotermes formosanus placed on 0.1 % wt/wt compound treated filter paper assessed as termite mortality measured 17 days post compound exposure; in short: as §1
Coptotermes formosanus [30] = assay: Termiticidal activity against Coptotermes formosanus placed on 0.01 % wt/wt compound treated filter paper assessed as termite mortality measured 21 days post compound exposure; in short: as §1
Coptotermes formosanus [31] = assay: Termiticidal activity against Coptotermes formosanus placed on 0.05 % wt/wt compound treated filter paper assessed as termite mortality measured 17 days post compound exposure; in short: as §1
Coptotermes formosanus [32] = assay: Termiticidal activity against Coptotermes formosanus placed on 0.001 % wt/wt compound treated filter paper assessed as termite mortality measured 13 days post compound exposure; in short: as §1
Coptotermes formosanus [33] = assay: Termiticidal activity against Coptotermes formosanus placed on 0.5 % wt/wt compound treated filter paper assessed as termite mortality measured 6 days post compound exposure; in short: as §1
Coptotermes formosanus [34] = assay: Termiticidal activity against Coptotermes formosanus placed on 0.001 % wt/wt compound treated filter paper assessed as termite mortality measured 21 days post compound exposure; in short: as §1
Coptotermes formosanus [35] = assay: Termiticidal activity against Coptotermes formosanus placed on 0.01 % wt/wt compound treated filter paper assessed as termite mortality measured 13 days post compound exposure; in short: as §1
Coptotermes formosanus [36] = assay: Termiticidal activity against Coptotermes formosanus placed on 0.001 % wt/wt compound treated filter paper assessed as termite mortality measured 17 days post compound exposure; in short: as §1
Coptotermes formosanus [37] = assay: Termiticidal activity against Coptotermes formosanus placed on 0.1 % wt/wt compound treated filter paper assessed as termite mortality measured 21 days post compound exposure; in short: as §1
Coptotermes formosanus [38] = assay: Termiticidal activity against Coptotermes formosanus placed on 0.5 % wt/wt compound treated filter paper assessed as termite mortality measured 9 days post compound exposure; in short: as §1
Coptotermes formosanus [39] = assay: Termiticidal activity against Coptotermes formosanus placed on 0.05 % wt/wt compound treated filter paper assessed as termite mortality measured 6 days post compound exposure; in short: as §1
Coptotermes formosanus [40] = assay: Termiticidal activity against Coptotermes formosanus placed on 0.1 % wt/wt compound treated filter paper assessed as termite mortality measured 9 days post compound exposure; in short: as §1
Coptotermes formosanus [41] = assay: Antifeedant activity against Coptotermes formosanus placed on 1 % wt/wt compound treated filter paper assessed as filter paper consumption measured 21 days post compound exposure (reference value: 15.9 +/- 10.4 mg)
Coptotermes formosanus [42] = assay: Antifeedant activity against Coptotermes formosanus placed on 0.01 % wt/wt compound treated filter paper assessed as filter paper consumption measured 21 days post compound exposure (reference value: 44.6 +/- 0.0 mg)
Coptotermes formosanus [43] = assay: Antifeedant activity against Coptotermes formosanus placed on 0.5 % wt/wt compound treated filter paper assessed as filter paper consumption measured 21 days post compound exposure (reference value: 44.6 +/- 0.0 mg)
Coptotermes formosanus [44] = assay: Antifeedant activity against Coptotermes formosanus placed on 0.1 % wt/wt compound treated filter paper assessed as filter paper consumption measured 21 days post compound exposure (reference value: 44.6 +/- 0.0 mg)
Coptotermes formosanus [45] = assay: Antifeedant activity against Coptotermes formosanus placed on 0.001 % wt/wt compound treated filter paper assessed as filter paper consumption measured 21 days post compound exposure (reference value: 44.6 +/- 0.0 mg)
Coptotermes formosanus [46] = assay: Antifeedant activity against Coptotermes formosanus placed on 0.05 % wt/wt compound treated filter paper assessed as filter paper consumption measured 21 days post compound exposure (reference value: 44.6 +/- 0.0 mg)

Row | SMILES | mortality (Coptotermes formosanus [1]) | mortality (Coptotermes formosanus [2]) | mortality (Coptotermes formosanus [3]) | mortality (Coptotermes formosanus [5]) | mortality (Coptotermes formosanus [6]) | mortality (Coptotermes formosanus [7]) | mortality (Coptotermes formosanus [8]) | mortality (Coptotermes formosanus [10]) | mortality (Coptotermes formosanus [12]) | mortality (Coptotermes formosanus [13]) | mortality (Coptotermes formosanus [15]) | mortality (Coptotermes formosanus [16]) | mortality (Coptotermes formosanus [17]) | mortality (Coptotermes formosanus [18]) | mortality (Coptotermes formosanus [20]) | mortality (Coptotermes formosanus [22]) | mortality (Coptotermes formosanus [23]) | mortality (Coptotermes formosanus [24]) | mortality (Coptotermes formosanus [25]) | mortality (Coptotermes formosanus [26]) | other results
1 | CC1=CC(=O)C(C)=C(C)C1=O | 18.3% | 36.7% | 0% |  |  |  |  |  |  |  |  |  |  |  |  |  |  |  |  |  | Activity (Coptotermes formosanus [4]): 55.4 mg
2 | COC1=C(OC)C(=O)C(CC=C(C)C)=C(C)C1=O [Coenzyme Q1] | 100% | 100% | 70% | 5% | 0% | 0% | 3.3% | 8.3% | 0% | 5% | 0% | 5% | 3.3% | 5% | 5% | 5% | 3.3% | 0% | 0% | 10% | Activity (Coptotermes formosanus [9]): 98.1 mg; Activity (Coptotermes formosanus [11]): 77.3 mg; Activity (Coptotermes formosanus [14]): 95.8 mg; Activity (Coptotermes formosanus [19]): 101.6 mg; Activity (Coptotermes formosanus [21]): 98.5 mg; Activity (Coptotermes formosanus [27]): 16.9 mg; mortality (Coptotermes formosanus [28]): 3.3%; mortality (Coptotermes formosanus [29]): 8.3%; mortality (Coptotermes formosanus [30]): 5%; mortality (Coptotermes formosanus [31]): 5%; mortality (Coptotermes formosanus [32]): 3.3%; mortality (Coptotermes formosanus [33]): 3.3%; mortality (Coptotermes formosanus [34]): 3.3%; mortality (Coptotermes formosanus [35]): 5%; mortality (Coptotermes formosanus [36]): 3.3%; mortality (Coptotermes formosanus [37]): 8.3%; mortality (Coptotermes formosanus [38]): 3.3%; mortality (Coptotermes formosanus [39]): 0%; mortality (Coptotermes formosanus [40]): 0%
3 | CCCCCC1=CC(=O)C=C(OC)C1=O [Primin] | 100% | 100% | 87.5% | 0% | 28.3% | 5% | 0% | 100% | 21.7% | 0% | 3.3% | 96.7% | 0% | 25% | 10% | 0% | 0% | 36.7% | 3.3% | 100% | Activity (Coptotermes formosanus [41]): 0.1 mg; Activity (Coptotermes formosanus [42]): 48.4 mg; Activity (Coptotermes formosanus [43]): 4.9 mg; Activity (Coptotermes formosanus [44]): 26.8 mg; mortality (Coptotermes formosanus [28]): 91.7%; mortality (Coptotermes formosanus [29]): 40%; mortality (Coptotermes formosanus [30]): 21.7%; mortality (Coptotermes formosanus [31]): 8.3%; mortality (Coptotermes formosanus [32]): 0%; Activity (Coptotermes formosanus [45]): 48.8 mg; mortality (Coptotermes formosanus [33]): 56.7%; mortality (Coptotermes formosanus [34]): 8.3%; mortality (Coptotermes formosanus [35]): 5%; Activity (Coptotermes formosanus [46]): 42.2 mg; mortality (Coptotermes formosanus [36]): 1.7%; mortality (Coptotermes formosanus [37]): 50%; mortality (Coptotermes formosanus [38]): 80%; mortality (Coptotermes formosanus [39]): 3.3%; mortality (Coptotermes formosanus [40]): 21.7%
